RGS4 inh: RGS4 inhibitors, primary screen, cell-based, HEK293 M3R inducible RGS4, calcium flux; hit rate 0.45% among 310,000; B-score at 10 µM; Fluo-4 calcium flux; active compounds read high; triggered by carbachol at its EC20;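 active = B-score, a plate-corrected calcium signal, over three deviations above library mean, with baseline fluorescence within five deviations of library mean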;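 also: RGS4 expression induced by doxycycline in cells with stable M3 receptor; B-score is computed from the integrated fluorescence ratio over baseline after carbachol; higher B-score means a larger calcium signal and so more RGS4 inhibition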
Target sequence (P49798 whole entry, looked up): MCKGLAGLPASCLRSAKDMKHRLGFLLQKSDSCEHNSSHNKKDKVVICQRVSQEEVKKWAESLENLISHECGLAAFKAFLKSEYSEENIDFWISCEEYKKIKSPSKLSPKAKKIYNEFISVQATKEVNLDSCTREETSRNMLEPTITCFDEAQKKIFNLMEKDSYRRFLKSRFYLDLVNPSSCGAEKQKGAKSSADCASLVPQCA
MrgX1 allo act: positive allosteric modulators of MrgX1, primary screen, HEK293 cells, Fluo-4 calcium flux; hit rate 0.63% among 310,000; Mas-related G-protein coupled receptor member X1 (Homo sapiens), Q96LB2; B-score at 10 µM; FDSS; active compounds read high; AID 588675, 2011;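 active = plate-corrected calcium response at least 3 library SD above typical, normal starting fluorescence, not activating the receptor alone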;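 also: compound read alongside a low EC10 to EC30 dose of BAM8-22 agonist; peak minus trough fluorescence over baseline measured at the second addition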
Target sequence (Q96LB2 whole entry, looked up): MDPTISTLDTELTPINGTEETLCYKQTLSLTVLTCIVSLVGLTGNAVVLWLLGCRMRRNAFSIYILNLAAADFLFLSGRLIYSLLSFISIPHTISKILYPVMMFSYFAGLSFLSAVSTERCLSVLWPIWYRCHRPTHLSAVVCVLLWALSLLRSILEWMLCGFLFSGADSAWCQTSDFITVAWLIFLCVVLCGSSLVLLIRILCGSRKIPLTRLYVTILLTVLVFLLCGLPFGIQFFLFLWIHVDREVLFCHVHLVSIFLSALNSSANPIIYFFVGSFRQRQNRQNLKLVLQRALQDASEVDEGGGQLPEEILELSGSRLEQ
MrgX1 antagonist: antagonists of human MrgX1 receptor, primary screen, HEK293 cells, Fluo-4 calcium flux; Mas-related G-protein coupled receptor member X1 (Homo sapiens), Q96LB2; BAM8-22 antagonism; active compounds read low; B-score at 10 µM; hit rate 1.3% among 310,000;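 active = calcium-response B-score plate-corrected more than 3 library SD below zero, starting fluorescence within 5 deviations, no agonist response on first addition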;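 also: peak minus trough fluorescence over baseline after final BAM8-22 challenge near maximal dose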
MrgX1 agonist: agonists of human MrgX1 receptor, primary screen, HEK293 cells, Fluo-4 calcium flux | Fluo-4 calcium fluorescence, agonist mode; active compounds read high | B-score at 10 µM | hit rate 0.44% among 310,000 | AID 588627, 2011;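 active = calcium response B-score plate-corrected fluorescence ratio at least 3 library SD, with starting fluorescence B-score inside 5 SD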
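Assay system: stable human MrgX1 HEK293 cell line. Quantity: 15,000 cells per well. Schedule: cells plated overnight, dye loaded 0.5 h 37 °C, 0.5 h room temperature. Detection: Fluo-4 NW calcium-flux fluorescence, kinetic read. Read-out basis: peak-minus-minimum fluorescence over baseline, converted to B scores. Control set: positive and negative control wells on each plate.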
RGS4 pot: RGS4 potentiators or activators, primary screen, cell-based, HEK293 M3R inducible RGS4, calcium flux; carbachol calcium flux Fluo4; active compounds read low; B-score at 10 µM; hit rate 0.92% among 310,000; AID 463111, 2010;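 active = B-score of the integrated calcium signal more than 4 SD below the library mean, with starting fluorescence not abnormally high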;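 also: negative B-score means reduced calcium response which marks RGS4 activation or potentiation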
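Assay system: HEK293 FlpIn-TREx cells, stable M3R, doxycycline-inducible RGS4 / Probe or stimulus: carbachol, ECmax concentration / Times: overnight RGS4 induction, 30 min dye load 37 °C, 20 min compound RT / Signal: kinetic calcium fluorescence imaging with Fluo4-AM dye, 2 µM / Measure: Agonist-evoked peak-minus-minimum fluorescence over baseline, integrated ratio, B score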
MrgX1 antag conf: MrgX1 receptor antagonists, duplicate retest, confirmation, HEK293 cells, Fluo-4 calcium flux | BAM8-22 calcium flux; active compounds read low | shares compounds with MrgX1 antagonist | hit rate 19% among 2,300 | remaining BAM8-22 calcium response % of control (active compounds read low), % at 10 µM;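 active = remaining agonist calcium response no higher than 100% minus 3 SD of agonist-only control wells, with starting fluorescence near control levels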;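 also: agonist BAM8-22 given at a near maximal EC90 to ECmax level; peak minus minimum fluorescence divided by baseline after agonist addition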
HEK293 Ca flux: nonspecific calcium signal in parental HEK293, confirmation, counter-screen for MrgX1 antagonist project, parental HEK293 cells, Fluo-4 calcium flux; shares compounds with MrgX1 antagonist; Fluo-4 calcium fluorescence, FDSS; fluorescence ratio F(max-min)/F0 at 10 µM; hit rate 2% among 4,000;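 active = duplicate-averaged calcium fluorescence ratio at least three times the standard deviation of buffer wells, a nonspecific response in parental cells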
HEK293 Ca counter: calcium response in parental HEK293 cells, primary screen, counter-screen for MrgX1 allosteric activator project, cell-based, Fluo-4 calcium flux, duplicate | shares compounds with MrgX1 antagonist | Fluo-4 fluorescence ratio; active compounds read high | fluorescence ratio F(max-min)/F0 at 10 µM | hit rate 0.4% among 4,000;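 active = calcium fluorescence ratio, averaged over duplicates, at least 3 SD of the buffer-well ratio, meaning a nonspecific response in receptor-free cells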;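 also: untransfected parental HEK293 lacking MrgX1 used as counterscreen for MrgX1 allosteric activators; fluorescence change taken during the second addition on a kinetic imager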
HEK293 Ca cntr2: calcium response in parental HEK293 cells, primary screen, counter-screen for MrgX1 agonist project, cell-based, Fluo-4 calcium flux, duplicate, agonist mode; Fluo-4 calcium fluorescence (FDSS); active compounds read high; shares compounds with MrgX1 antagonist; hit rate 8.7% among 4,000; AID 624115, 2012; fluorescence ratio F(max-min)/F0 at 10 µM;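 active = calcium fluorescence ratio at least three times the spread of buffer wells, meaning a non-specific response in parental cells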
* marks the source's active call; other numbers are inactive results; i = inactive; . = not tested or not shown. Only some compounds are listed: those with a hit (about 3.5% of all), similar ones and a draw of the others.

SMILES	RGS4 inh	MrgX1 allo act	MrgX1 antagonist	MrgX1 agonist	RGS4 pot	MrgX1 antag conf	HEK293 Ca flux	HEK293 Ca counter	HEK293 Ca cntr2
COc1ccc(-c2csc(NC(=O)Cc3cc(OC)c(OC)c(OC)c3)n2)cc1OC	i	i	i	i	i	.	.	.	.
CC(=O)c1sc2nsc(SCCN3CCCCC3)c2c1N	i	i	-5.2*	i	i	i	i	i	52*
COc1ccc(N2CCN(C(=O)Cn3nnc(-c4cccs4)n3)CC2)cc1	i	i	-5.2*	i	i	i	i	i	i
CCOC(=O)CNC(=O)CSc1ncnc2c1cnn2-c1ccccc1	i	i	-6.1*	i	i	i	i	i	i
O=C(Cc1cccs1)Nc1cccc(-c2nnc(-c3ccco3)o2)c1	i	i	-7.4*	i	i	i	i	i	i
O=C(Nc1ccc(S(=O)(=O)N2CCCC2)cc1)c1ccc(OCC2CCCO2)cc1 (stereo not given)	i	i	i	i	i	.	.	.	.
COc1ccccc1NC(=S)N(C(C)C)C(C)c1ccccn1 (stereo not given)	i	i	i	i	i	.	.	.	.
COC(=O)[C@@]1(Cc2ccc(F)cc2)[C@H]2c3cc(C(=O)N(C)C)n(Cc4ccc(OC)c(OC)c4)c3C[C@H]2CN1C(=O)c1ccccc1	i	i	i	i	i	.	.	.	.
Cc1cc2c(NC(=O)Nc3ccc(C(C)(C)C)cc3)cccc2nn1	i	i	-6.9*	i	i	78%*	i	i	i
C=CCN1C(=O)C2C(C(=O)NC3CCCC3)C3(C)C=CC2(O3)C1C(=O)NC1CCCC1 (stereo not given)	i	i	i	i	i	.	.	.	.
O=C(CSc1ccc(Cl)cc1)Nc1cc(-c2nc3ncccc3o2)ccc1Cl	i	i	i	i	i	.	.	.	.
CC1CCCCN1C(=O)c1cc2ccccc2cc1O (stereo not given)	i	i	i	i	i	.	.	.	.
O=C(Nc1nncs1)C1CC(=O)N(C2CCCC2)C1 (stereo not given)	i	i	i	i	i	.	.	.	.
CCOC(=O)c1sc(-c2ccc(C(F)(F)F)cc2)nc1O	i	i	-5.7*	i	i	59%*	i	i	i
CN(Cc1ccco1)S(=O)(=O)c1cc(F)ccc1CN1C(=O)c2cccnc2C1=O	i	i	-4.9*	i	i	i	i	i	i
Cc1ccc(CN2CCN(C(=O)c3ccncc3)CC2)cc1	i	i	-4.7*	i	i	i	i	i	i
Cc1nn(-c2ccccc2)c(C)c1NC(=O)COc1ccc([N+](=O)[O-])cc1	i	i	i	i	i	.	.	.	.
COc1cc(NC(=O)c2cccs2)c(C(=O)OCC(=O)NC(=O)NC(C)(C)C)cc1OC	i	i	-4.6*	i	i	81%*	i	i	i
Cc1cccc(-c2nc(CSc3nc4c(c(=O)[nH]3)CCC4)c(C)o2)c1	i	i	-8.4*	i	i	82%*	i	i	i
COc1ccccc1C(=O)NC(=S)NNC(=O)c1sc2ccccc2c1Cl	i	i	-12*	i	-9.1*	i	i	i	i
Cc1ccc(N=C(NO)c2nonc2N)c(C)c1	i	i	i	i	i	.	.	.	.
COC(=O)CCn1nnc(-c2cccs2)n1	i	i	-6.8*	i	i	75%*	i	i	i
CC(/C=C1\SC(=S)N(C(C(=O)O)c2ccccc2)C1=O)=C\c1ccccc1 (stereo not given)	i	i	-14*	i	-7.4*	i	i	i	i
COC(=O)c1nc(N)sc1-c1ccc(Cl)c(Cl)c1	i	i	i	i	i	.	.	.	.
O=C(O)CCC(=O)NCc1ccc(F)cc1	i	i	-6.3*	i	i	i	i	i	i
SMILES	RGS4 inh	MrgX1 allo act	MrgX1 antagonist	MrgX1 agonist	RGS4 pot	MrgX1 antag conf	HEK293 Ca flux	HEK293 Ca counter	HEK293 Ca cntr2
CC(=O)c1ccc(OCC(O)CN2CCN(c3ccccn3)CC2)cc1 (stereo not given)	i	i	i	i	i	.	.	.	.
O=C(CCc1ccccc1)NCc1ccc(F)cc1	i	i	i	i	i	.	.	.	.
CSc1ccccc1NC(=O)CN(C1CCCCC1)S(C)(=O)=O	i	i	i	i	i	.	.	.	.
CC1Sc2ccc(C(=O)OCc3ccccc3Cl)cc2NC1=O (stereo not given)	i	i	i	i	i	.	.	.	.
COc1ccccc1NC(=O)COc1cc(C)nc(C(C)C)n1	i	i	-5.4*	i	i	i	i	i	i
Cc1ccc(NC(=O)COC(=O)c2ccc(=O)n(Cc3ccccc3)n2)cc1F	i	i	i	i	i	.	.	.	.
Cc1cc(C)cc(NC(=O)CSc2nc3[nH]ncc3c(=O)[nH]2)c1	i	i	-9.1*	i	i	i	i	i	i
Cc1ccc(-n2c(-c3ccncc3)nnc2-c2cccs2)cc1	i	i	-5.7*	i	i	i	i	i	i
FC(F)(F)c1cnc(-c2cnc(-c3ccccn3)nc2)c(Cl)c1	i	i	i	i	i	.	.	.	.
Cn1cc(S(=O)(=O)N2CCCC2)cc1C(=O)N1CCN(c2ccccc2)CC1	i	i	-7.7*	i	i	84%*	i	i	i
O=C(N/N=C\c1cc(Br)c(Br)o1)c1cncc(Br)c1	i	i	i	i	i	.	.	.	.
Cc1cc(-c2ccccc2N)n[nH]1	i	i	-6.4*	i	i	i	i	i	i

From PubChem BioAssay
